The record followed here is PubChem BioAssay.

Calls of active or inactive are those of the source.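 Rule for the calls, unless noted: active = Her2 level under about 52% in both replicate screens, with viability over 70% of control (limit read from the data); inconclusive = Her2 under the limit in one screen only, or viability under 70%; inactive = Her2 level above the set limit.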

Experiment [1] in a line: Her2 expression decrease, cell viability multiplex – SKBR3 breast tumor cells, AlphaScreen, ATP viability, primary screen (AID 461).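 For Her2 level: lower value means less Her2 protein in the cells.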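 For viability: percent of carrier control wells set as 100% viability.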 The conditions noted are these: SKBR3 Her2 protein level, 18-24 h, measured here: SKBR3 viability, ATP luminescence, at 10 µM.
Experiment [2] deals with Receptor tyrosine-protein kinase erbB-2 (Homo sapiens) (UniProt P04626). The description is as above. The conditions noted are these: 18-24 h, at 10 µM, stronger effect = lower value.
Experiment [3] can be described thus: reduced viability of SK-BR-3 breast cancer cells – cell-based, 24 h, human, pilot screen (AID 572;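 active = viability at or below 10% of carrier control in both of two separate runs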;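 note: compound exposure lasted between 18 and 24 h rather than exactly 24 h; 100% = carrier-treated control wells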). The conditions noted are these: SK-BR-3 viability, CellTiter-Glo luminescence, at 10 µM, stronger effect = lower value.
Experiment [4] can be described thus: HUVEC growth inhibition – cell-based, human, primary screen (AID 575;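 active = viability at or below 30% in both replicate assays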;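 note: 100% = median of untreated cell wells with 0.1% DMSO on each plate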). Particulars: HUVEC proliferation, CellTiter-Glo luminescence, 72 h; at 10 µM; stronger effect = lower value. In a few lines:
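material = primary HUVEC, no more than 12 passages | input = 1250 cells per well | controls = vehicle and MePR control wells | measured by = CTG luminescence | times = 72 h compound incubation | format = collagen-coated 384-well format | read-out = % viability vs DMSO wells | doses = single 10 µM dose, 0.1% DMSO, from 5x medium stock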

Experiment [5] in a line: H69AR cell proliferation blockers – human, duplicate replicates, primary screen (AID 580;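 active = viability at or under a set limit in both replicates, limit being median viability minus 3 SD, cut at about 48% in these data, passing the limit was not always enough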;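 note: 100% = mean luminescence of untreated wells and 0% = no signal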). Particulars: H69AR lung tumor cells viability, ATP luminescence, 72 h; at 10 µM; stronger effect = lower value.
Experiment [6] can be described thus: MRP1 drug-resistance reversers in H69AR cells – cell-based, doxorubicin co-treatment, pilot screen (AID 601;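 active = viability loss from added drug above about 55%, and viability with drug at most 40%, in both replicates, limit read from the data, passing the limit was not always enough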). The conditions noted are these: CellTiter-Glo, 72 h, at 10 µM; for differential viability (reversal): stronger effect = higher value.
Experiment [7] in a line: yeast transport mutant growth inhibition pilot in 384-well plates, post-Golgi transport modulator project (AID 636; in the data active = inhibition above about 31%). Particulars: absorbance 615 nm, about 18 h, stronger effect = higher value.
The nature of experiment [8]: growth suppression of yeast trafficking mutant, preliminary HTS, modulators of trafficking downstream of Golgi apparatus project, 1536-format plate, OD 615 nm (AID 637; in the data active = inhibition above about 30%). Particulars: yeast transport mutant growth, absorbance 615 nm, 18 h; stronger effect = higher value.
[9] abbreviates: H69AR cells + 2 uM doxorubicin, measured here: viability with 2 uM doxorubicin, stronger effect = lower value.
[10] abbreviates: H69AR cells, compound alone cytotoxicity.

Sequence of Receptor tyrosine-protein kinase erbB-2 (Homo sapiens) (P04626 whole entry, looked up): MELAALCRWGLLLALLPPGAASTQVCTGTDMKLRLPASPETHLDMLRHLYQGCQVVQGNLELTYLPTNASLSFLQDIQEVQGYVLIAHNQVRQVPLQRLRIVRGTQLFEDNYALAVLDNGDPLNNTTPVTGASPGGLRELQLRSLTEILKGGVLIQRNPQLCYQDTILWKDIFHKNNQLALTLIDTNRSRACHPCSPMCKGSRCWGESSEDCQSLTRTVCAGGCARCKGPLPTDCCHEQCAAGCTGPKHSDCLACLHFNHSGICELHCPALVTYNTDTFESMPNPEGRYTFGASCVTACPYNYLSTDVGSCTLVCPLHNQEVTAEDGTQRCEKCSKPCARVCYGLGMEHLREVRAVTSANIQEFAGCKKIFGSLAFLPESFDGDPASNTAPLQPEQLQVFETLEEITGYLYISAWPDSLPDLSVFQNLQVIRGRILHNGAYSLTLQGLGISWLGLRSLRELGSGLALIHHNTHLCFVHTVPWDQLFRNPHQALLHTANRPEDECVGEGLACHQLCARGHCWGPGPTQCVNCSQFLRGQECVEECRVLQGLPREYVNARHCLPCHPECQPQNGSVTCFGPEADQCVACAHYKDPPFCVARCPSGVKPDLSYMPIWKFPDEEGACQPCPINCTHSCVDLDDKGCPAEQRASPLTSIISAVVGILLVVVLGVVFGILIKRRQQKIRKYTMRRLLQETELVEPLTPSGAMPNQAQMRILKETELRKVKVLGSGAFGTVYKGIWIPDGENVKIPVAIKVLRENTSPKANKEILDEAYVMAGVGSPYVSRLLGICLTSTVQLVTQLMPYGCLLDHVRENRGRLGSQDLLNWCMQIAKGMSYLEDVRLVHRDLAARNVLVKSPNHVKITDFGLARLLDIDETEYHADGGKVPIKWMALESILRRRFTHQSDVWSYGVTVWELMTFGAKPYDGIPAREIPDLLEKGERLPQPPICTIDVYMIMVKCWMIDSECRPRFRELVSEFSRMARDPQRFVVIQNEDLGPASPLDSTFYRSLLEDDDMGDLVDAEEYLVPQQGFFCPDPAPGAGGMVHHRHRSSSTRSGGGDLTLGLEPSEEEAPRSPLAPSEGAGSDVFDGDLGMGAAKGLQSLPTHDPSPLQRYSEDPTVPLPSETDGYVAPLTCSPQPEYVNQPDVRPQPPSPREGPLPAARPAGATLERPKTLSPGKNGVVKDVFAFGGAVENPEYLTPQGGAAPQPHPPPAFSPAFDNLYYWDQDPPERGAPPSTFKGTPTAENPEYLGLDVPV

Turning to `COc1ccc2nc(C)cc(N3CCOCC3)c2c1`, the viability in experiment [1] was 128%; in experiment [3] it was 128% (inactive); in experiment [4] it was 101% (inactive); in experiment [5] it was 93.1% (inactive); in experiment [6] (setting [9]), 96.9%; in experiment [6] (setting [10]), 93.1%. Also, the Her2 level in experiment [2] was 101% (inactive). For the same molecule, the differential viability (reversal) in experiment [6] (H69AR cells + 2 uM doxorubicin) was -3.77% (inactive). For the same molecule, the inhibition in experiment [7] is -3.68% (inactive); in experiment [8], 9.67% (inactive).

Consider `Cc1ccc(NC2=NC3(CCCCC3)N=C(N)N2)c(C)c1`, for which the viability in experiment [1] was 114%; in experiment [3], 114% (inactive); in experiment [4] it was 87.9% (inactive); in experiment [5], 102% (inactive); in experiment [6] (setting [9]), 83.9%; in experiment [6] (setting [10]), 102%. For the same molecule, the Her2 level in experiment [2] is 96% (inactive). Besides, the differential viability (reversal) in experiment [6] (H69AR cells + 2 uM doxorubicin) was 18.6% (inactive). The inhibition in experiment [7] was 2.16% (inactive); in experiment [8] it was -5.87% (inactive).

As for `S=c1[nH]nc(-c2ccco2)n1-c1cccc2ccccc12`, the viability was 102% in experiment [1]; 102% (inactive) in experiment [3]; 78.5% (inactive) in experiment [4]; 96.9% (inactive) in experiment [5]; 93.2% in experiment [6] (setting [9]); 96.9% in experiment [6] (setting [10]). Also, the Her2 level in experiment [2] was 98.5% (inactive). Besides, in experiment [6] (H69AR cells + 2 uM doxorubicin), the differential viability (reversal) is 3.69% (inactive). The inhibition in experiment [7] is -0.54% (inactive); in experiment [8], 14.6% (inactive).

Turning to `COCCOc1nc2ccccc2nc1C`, the viability in experiment [1] was 126%; in experiment [3], 126% (inactive); in experiment [4], 88.4% (inactive); in experiment [5], 87.6% (inactive); in experiment [6] (setting [9]) it was 86.9%; in experiment [6] (setting [10]), 87.6%. Further, the Her2 level in experiment [2] is 94% (inactive). The differential viability (reversal) in experiment [6] (H69AR cells + 2 uM doxorubicin) was 0.7% (inactive). Moreover, the inhibition in experiment [7] is -3.55% (inactive); in experiment [8] it was 4.19% (inactive).

Turning to `CCc1nnc2n1N=C(c1ccc(-c3ccc(Cl)cc3Cl)o1)CS2`, the viability was 99.5% in experiment [1]; 99.5% (inactive) in experiment [3]; 110% (inactive) in experiment [4]; 108% (inactive) in experiment [5]; 84.4% in experiment [6] (setting [9]); 108% in experiment [6] (setting [10]). The Her2 level in experiment [2] was 81.5% (inactive). Besides, in experiment [6] (H69AR cells + 2 uM doxorubicin), the differential viability (reversal) was 23.9% (inactive). The inhibition was -2.99% (inactive) in experiment [7] and -3.17% (inactive) in experiment [8].

For the molecule `COc1ccc(NC(=O)CC2Oc3ccccc3NC2=O)cc1` (stereo not given), the viability in experiment [1] was 87.5%; in experiment [3], 87.5% (inactive); in experiment [4], 96.2% (inactive); in experiment [5], 97.6% (inactive); in experiment [6] (setting [9]), 97.1%; in experiment [6] (setting [10]), 97.6%. For the same molecule, in experiment [2], the Her2 level was 90% (inactive). Further, the differential viability (reversal) in experiment [6] (H69AR cells + 2 uM doxorubicin) is 0.535% (inactive). The values for the inhibition in experiment [7] and in experiment [8] were 0.27% (inactive) and -4.75% (inactive), respectively.

In the case of `O=C(CSc1nnnn1-c1ccc2c(c1)OCO2)NCc1cccs1`, the viability in experiment [1] is 88%; in experiment [3], 88% (inactive); in experiment [4] it was 93.2% (inactive); in experiment [5], 86.8% (inactive); in experiment [6] (setting [9]), 93.8%; in experiment [6] (setting [10]) it was 86.8%. Further, in experiment [2], the Her2 level was 90.5% (inactive). Besides, the differential viability (reversal) in experiment [6] (H69AR cells + 2 uM doxorubicin) was -7.04% (inactive). In addition, the inhibition was -5.68% (inactive) in experiment [7] and -1.64% (inactive) in experiment [8].

For `Cc1oc(C(=O)O)cc1CSCc1cc(C(=O)O)c(C)o1`, the viability is 104% in experiment [1]; 104% (inactive) in experiment [3]; 92.9% (inactive) in experiment [4]; 103% (inactive) in experiment [5]; 102% in experiment [6] (setting [9]); 103% in experiment [6] (setting [10]). In addition, the Her2 level in experiment [2] is 94.5% (inactive). For the same molecule, the differential viability (reversal) in experiment [6] (H69AR cells + 2 uM doxorubicin) was 1.31% (inactive). Further, the values for the inhibition in experiment [7] and in experiment [8] were -3.51% (inactive) and -1.48% (inactive), respectively.

With `Cc1nn(Cc2ccc(C(=O)NC3CCCCC3)o2)c(C)c1Br`, the viability in experiment [1] is 94.5%; in experiment [3], 94.5% (inactive); in experiment [4], 86.9% (inactive); in experiment [5], 92.9% (inactive); in experiment [6] (setting [9]), 98.7%; in experiment [6] (setting [10]), 92.9%. Also, the Her2 level in experiment [2] was 90% (inactive). Further, the differential viability (reversal) in experiment [6] (H69AR cells + 2 uM doxorubicin) was -5.8% (inactive). For the same molecule, the figures for the inhibition in experiment [7] and in experiment [8] were -3.29% (inactive) and -5.17% (inactive), respectively.

As to `O=C1CCCC2=C1C1(CCCC1)N=C(Nc1nc3ccccc3s1)N2`, the viability in experiment [1] is 99.5%; in experiment [3], 99.5% (inactive); in experiment [4], 62.8% (inactive); in experiment [5] it was 79.5% (inactive); in experiment [6] (setting [9]), 68.2%; in experiment [6] (setting [10]), 79.5%. For the same molecule, the Her2 level in experiment [2] is 80% (inactive). Moreover, in experiment [6] (H69AR cells + 2 uM doxorubicin), the differential viability (reversal) is 11.3% (inactive). Further, the inhibition was -4.21% (inactive) in experiment [7] and -2.33% (inactive) in experiment [8].

With `CCOCC(=O)Nc1sc2c(c1C(=O)OCC)CCCC2`, the viability in experiment [1] is 89%; in experiment [3] it was 89% (inactive); in experiment [4] it was 54% (inactive); in experiment [5], 90.5% (inactive); in experiment [6] (setting [9]), 95.3%; in experiment [6] (setting [10]), 90.5%. In addition, the Her2 level in experiment [2] is 89.5% (inactive). Also, the differential viability (reversal) in experiment [6] (H69AR cells + 2 uM doxorubicin) was -4.83% (inactive). Besides, the inhibition was 0.13% (inactive) in experiment [7] and 1.64% (inactive) in experiment [8].

`CC(Sc1nc(-c2ccccc2)cc(C(F)(F)F)n1)C(=O)N1CCC(C(N)=O)CC1` (stereo not given): the viability in experiment [1] is 100%; in experiment [3] it was 100% (inactive); in experiment [4], 85.6% (inactive); in experiment [5], 91.1% (inactive); in experiment [6] (setting [9]), 92.3%; in experiment [6] (setting [10]) it was 91.1%. The Her2 level in experiment [2] was 87.5% (inactive). Moreover, the differential viability (reversal) in experiment [6] (H69AR cells + 2 uM doxorubicin) was -1.27% (inactive). For the same molecule, the inhibition in experiment [7] is -0.91% (inactive); in experiment [8], 11% (inactive).
